Laboratory results published in ChEMBL document CHEMBL4610125, “Evaluation of Manassantin A Tetrahydrofuran Core Region Analogues and Cooperative Therapeutic Effects with EGFR Inhibition” (J Med Chem, 2020).
Active and inactive are the calls of the source. The rule behind the calls is not given here.

Tests used:
HEK-293T = experiment: Inhibition of HIF1 transactivation activity in HEK293T cells transfected with pGL3-5HRE-VEGF-luciferase at 0.01 to 1 uM incubated for 24 hrs under hypoxia condition by luciferase reporter gene assay; assay type: cell-based; settings: Homo sapiens
In short: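 HEK-293T cells were seeded at 5 × 10³/well, left 24 h, then co-transfected with a 5×HRE (human VEGF promoter) firefly luciferase plasmid and a pRL-SV40 Renilla plasmid. Cells were exposed to hypoxia (1% O₂) with serially diluted compound (0, 0.01, 0.1, 1 μM) for 24 h, with 10 μM 17-AAG as reference. Dual-Glo readout, with firefly normalized to Renilla. Three independent experiments.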

[1] = tested on: Lewis lung carcinoma cell line; experiment: Antitumor activity against mouse LLC cells allografted in C57BL/6J mouse assessed as reduction tumor weight at 5 mg/kg, ip dosed every 3 days for 17 days starting from 2 days after inoculation relative to control; assay type: functional, organism-based
In short: (§1)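 Male C57BL/6 mice, 5−6 weeks old, were given LLC cells (2 × 10⁵ in 200 μL serum-free medium) s.c. into the dorsal flanks on Day 0. From day 2, groups of n = 5 received 5 mg/kg i.p. […]. Tumor size was measured three times a week and tumor weight at sacrifice. Statistics were versus the vehicle control.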

[2] = tested on: Lewis lung carcinoma cell line; experiment: Antitumor activity against mouse LLC cells allografted in C57BL/6J mouse assessed as reduction of tumor weight at 5 mg/kg, ip dosed every 3 days for 17 days starting from 2 days after inoculation and co-treated with 5 mg/kg, ip EGFR inhibitor gefitinib relative to control; assay type: functional, organism-based; in short: as §1
[3] = tested on: Lewis lung carcinoma cell line; experiment: animal or person; assay type: functional; settings: Mus musculus, ip, read-out: TGI
[4] = Toxicity in C57BL/6J mouse allografted with mouse LLC cells assessed as effect on body weight at 5 mg/kg, ip dosed every 3 days for 17 days starting from 2 days after inoculation and co-treated with 5 mg/kg, ip EGFR inhibitor gefitinib; assay type: organism-based, Lewis lung carcinoma; settings: in vivo; in short: as §1
[5] = Toxicity in C57BL/6J mouse allografted with mouse LLC cells assessed as effect on body weight at 5 mg/kg, ip dosed every 3 days for 17 days starting from 2 days after inoculation; assay type: organism-based, Lewis lung carcinoma; settings: in vivo; in short: as §1
[6] = tested on: Lewis lung carcinoma cell line; experiment: Antitumor activity against mouse LLC cells allografted in C57BL/6J mouse assessed as inhibition of tumor growth at 5 mg/kg, ip dosed every 3 days for 17 days starting from 2 days after inoculation and co-treated with 5 mg/kg, ip EGFR inhibitor gefitinib relative to control; assay type: functional; settings: read-out: TGI; in short: as §1

Row | Compound | inhibition (HEK-293T) | further results
1 | COc1ccc(C(=O)[C@@H](C)Oc2ccc(C3=C(c4ccc(O[C@H](C)C(=O)c5ccc(OC)c(OC)c5)c(OC)c4)CCC3)cc2OC)cc1OC | inactive | –
2 | COc1cc2ncnc(Nc3ccc(F)c(Cl)c3)c2cc1OCCCN1CCOCC1 | – | Activity [1]: Active
3 | COc1ccc(C(=O)[C@@H](C)Oc2ccc([C@@H]3CC[C@@H](c4ccc(O[C@H](C)C(=O)c5ccc(OC)c(OC)c5)c(OC)c4)O3)cc2OC)cc1OC | Dose-dependent effect | –
4 | COc1ccc(C(=O)[C@H](C)Oc2ccc(/C=C/c3ccc(O[C@H](C)C(=O)c4ccc(OC)c(OC)c4)c(OC)c3)cc2OC)cc1OC | inactive | –
5 | COc1ccc(C(=O)[C@@H](C)Oc2ccc([C@@H]3CC[C@@H](c4ccc(O[C@H](C)C(=O)c5ccc(OC)c(OC)c5)c(OC)c4)N3)cc2OC)cc1OC | Dose-dependent effect | –
6 | COc1ccc([C@@H](O)[C@@H](C)Oc2ccc([C@H]3O[C@H](c4ccc(O[C@H](C)[C@H](O)c5ccc(OC)c(OC)c5)c(OC)c4)[C@H](C)[C@H]3C)cc2OC)cc1OC | Active | Activity [1]: Active; Activity [2]: Active; inhibition in vivo at 5 mg/kg [3]: 30%; Activity [4]: Non-Toxic; Activity [5]: Non-Toxic; inhibition in vivo at 5 mg/kg [6]: 80%
7 | COc1ccc(C(=O)[C@@H](C)Oc2ccc(-c3cccc(-c4ccc(O[C@H](C)C(=O)c5ccc(OC)c(OC)c5)c(OC)c4)c3)cc2OC)cc1OC | inactive | –
8 | COc1ccc(C(=O)[C@@H](C)Oc2ccc([C@@H]3CCC[C@H](c4ccc(O[C@H](C)C(=O)c5ccc(OC)c(OC)c5)c(OC)c4)O3)cc2OC)cc1OC | inactive | –
9 | COc1ccc(C(=O)[C@@H](C)Oc2ccc(CC3(Cc4ccc(O[C@H](C)C(=O)c5ccc(OC)c(OC)c5)c(OC)c4)SCCCS3)cc2OC)cc1OC | inactive | –
10 | C=CCN1[C@H](c2ccc(O[C@H](C)C(=O)c3ccc(OC)c(OC)c3)c(OC)c2)CC[C@H]1c1ccc(O[C@H](C)C(=O)c2ccc(OC)c(OC)c2)c(OC)c1 | inactive | –
11 | COc1ccc(C(=O)[C@@H](C)Oc2ccc(-c3cccc(-c4ccc(O[C@H](C)C(=O)c5ccc(OC)c(OC)c5)c(OC)c4)n3)cc2OC)cc1OC | inactive | –
12 | COc1ccc(C(=O)[C@@H](C)Oc2ccc([C@@H]3C[C@@H](C)[C@@H](c4ccc(O[C@H](C)C(=O)c5ccc(OC)c(OC)c5)c(OC)c4)O3)cc2OC)cc1OC | Dose-dependent effect | –
